The results in this text go back to ChEMBL document CHEMBL2385070, “Selective inhibition of bacterial and human topoisomerases by N-arylacyl O-sulfonated aminoglycoside derivatives” (ACS Med Chem Lett, 2013).

Molecules are shown by their SMILES. Active and inactive are the calls of the source. No cut-off for these calls is given here.

Assay [1] relates to Escherichia coli. As to the kind of experiment: Inhibition of Escherichia coli DNA topoisomerase 4 at 200 uM relative to control.
The target in assay [2] is T1, DNA topoisomerase 1 (Homo sapiens) (UniProt P11387).
T1 sequence (whole entry): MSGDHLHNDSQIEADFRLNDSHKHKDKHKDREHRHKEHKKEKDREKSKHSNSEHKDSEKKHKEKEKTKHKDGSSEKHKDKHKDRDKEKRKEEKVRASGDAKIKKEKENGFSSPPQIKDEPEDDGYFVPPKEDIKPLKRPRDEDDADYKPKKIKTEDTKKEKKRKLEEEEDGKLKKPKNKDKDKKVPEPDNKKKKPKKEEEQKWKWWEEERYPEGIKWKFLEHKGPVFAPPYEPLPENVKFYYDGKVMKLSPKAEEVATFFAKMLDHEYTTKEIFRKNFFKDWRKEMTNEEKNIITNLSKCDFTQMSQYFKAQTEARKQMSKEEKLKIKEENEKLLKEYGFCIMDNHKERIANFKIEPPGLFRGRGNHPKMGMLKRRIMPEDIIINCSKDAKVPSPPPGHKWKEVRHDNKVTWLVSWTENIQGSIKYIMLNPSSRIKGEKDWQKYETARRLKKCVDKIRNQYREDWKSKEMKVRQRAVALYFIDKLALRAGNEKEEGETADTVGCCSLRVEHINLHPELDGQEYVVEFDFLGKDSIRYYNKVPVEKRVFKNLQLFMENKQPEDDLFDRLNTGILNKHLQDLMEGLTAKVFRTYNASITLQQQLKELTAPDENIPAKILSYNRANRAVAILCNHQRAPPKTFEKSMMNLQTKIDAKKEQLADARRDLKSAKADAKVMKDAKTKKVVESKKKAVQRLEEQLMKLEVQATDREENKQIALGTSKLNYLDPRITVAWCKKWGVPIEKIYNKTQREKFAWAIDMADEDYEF
As to the kind of experiment: Inhibition of human DNA topoisomerase 1 at 200 uM relative to control.

Assay [3] deals with Escherichia coli. As to the kind of experiment: Inhibition of Escherichia coli DNA gyrase catalytic activity at 200 uM relative to control. In short, it runs like this: (§1)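 E. coli gyrase was incubated with relaxed DNA, either without compound or with compound at 200 μM; titrations also used 20, 50 and 100 μM. Gel lanes included a no-enzyme control and an enzyme-without-compound control, and supercoiling was scored from the lane pattern. In the summary table, + denotes greater than 95% inhibition.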

The target of assay [4] is DNA topoisomerase 2-alpha (Homo sapiens) (UniProt P11388). In words: Inhibition of human DNA topoisomerase 2 at 200 uM relative to control.
Sequence of DNA topoisomerase 2-alpha (Homo sapiens) (P11388 whole entry): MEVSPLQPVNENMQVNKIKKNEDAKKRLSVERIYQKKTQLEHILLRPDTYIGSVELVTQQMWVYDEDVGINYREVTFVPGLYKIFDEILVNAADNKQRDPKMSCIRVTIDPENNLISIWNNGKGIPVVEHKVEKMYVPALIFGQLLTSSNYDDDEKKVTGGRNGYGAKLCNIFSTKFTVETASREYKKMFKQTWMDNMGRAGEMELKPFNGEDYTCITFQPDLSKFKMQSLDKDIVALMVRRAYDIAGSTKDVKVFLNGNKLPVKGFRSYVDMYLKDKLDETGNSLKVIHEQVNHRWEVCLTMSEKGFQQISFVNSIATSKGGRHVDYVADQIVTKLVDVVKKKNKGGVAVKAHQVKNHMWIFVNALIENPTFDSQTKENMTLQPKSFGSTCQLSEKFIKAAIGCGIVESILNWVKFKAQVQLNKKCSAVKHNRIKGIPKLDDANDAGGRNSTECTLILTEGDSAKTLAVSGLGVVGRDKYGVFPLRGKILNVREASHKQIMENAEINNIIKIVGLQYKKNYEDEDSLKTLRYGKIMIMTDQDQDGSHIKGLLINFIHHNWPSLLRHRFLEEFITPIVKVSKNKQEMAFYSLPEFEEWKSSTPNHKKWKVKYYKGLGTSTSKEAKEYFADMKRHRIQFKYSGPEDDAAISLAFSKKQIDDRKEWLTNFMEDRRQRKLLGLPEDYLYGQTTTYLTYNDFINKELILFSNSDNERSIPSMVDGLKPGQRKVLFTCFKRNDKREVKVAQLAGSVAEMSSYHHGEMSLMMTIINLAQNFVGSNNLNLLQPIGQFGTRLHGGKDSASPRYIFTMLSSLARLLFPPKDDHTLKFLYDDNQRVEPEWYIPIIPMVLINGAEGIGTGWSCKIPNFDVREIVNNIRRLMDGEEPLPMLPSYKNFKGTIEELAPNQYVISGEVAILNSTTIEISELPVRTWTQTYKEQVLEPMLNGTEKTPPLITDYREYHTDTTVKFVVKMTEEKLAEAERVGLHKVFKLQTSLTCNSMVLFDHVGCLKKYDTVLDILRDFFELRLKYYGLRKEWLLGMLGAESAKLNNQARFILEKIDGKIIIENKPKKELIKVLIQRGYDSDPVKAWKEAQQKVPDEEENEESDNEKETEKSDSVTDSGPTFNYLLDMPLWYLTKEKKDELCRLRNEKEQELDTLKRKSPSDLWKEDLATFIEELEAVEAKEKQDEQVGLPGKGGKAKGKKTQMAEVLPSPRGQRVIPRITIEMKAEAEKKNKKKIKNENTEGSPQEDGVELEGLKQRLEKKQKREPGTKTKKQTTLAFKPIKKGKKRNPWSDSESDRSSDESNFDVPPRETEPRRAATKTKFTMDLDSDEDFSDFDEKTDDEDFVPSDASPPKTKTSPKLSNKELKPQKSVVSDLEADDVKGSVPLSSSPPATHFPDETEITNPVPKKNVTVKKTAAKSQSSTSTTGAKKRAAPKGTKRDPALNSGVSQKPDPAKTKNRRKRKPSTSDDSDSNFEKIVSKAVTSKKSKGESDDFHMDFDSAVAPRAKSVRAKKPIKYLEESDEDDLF
Assay [5] relates to Escherichia coli. In words: Inhibition of Escherichia coli DNA topoisomerase 4 assessed as blockade of ciprofloxacin-induced pBR322 DNA cleavage at 200 uM after 10 mins by agarose gel electrophoresis. In short, it runs like this:
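E. coli Topo IV was incubated with plasmid DNA and ciprofloxacin with or without compound. Ciprofloxacin traps the enzyme–DNA ternary complex, and nicked and linear DNA products were scored on the gel against the supercoiled substrate.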

For assay [6], the system named is Escherichia coli. In words: Inhibition of Escherichia coli DNA gyrase-mediated supercoiling of relaxed I-DNA after 15 mins by agarose gel electrophoresis. In short, it runs like this:
as §1

Assay [7] has as its system Escherichia coli. As to the kind of experiment: Inhibition of Escherichia coli DNA topoisomerase 4-mediated relaxation of negatively supercoiled pBR322 DNA at 200 uM after 15 mins by agarose gel electrophoresis.
Assay [8] relates to Escherichia coli. As to the kind of experiment: Inhibition of Escherichia coli DNA topoisomerase 4-mediated decatenation of kinetoplast DNA at 200 uM after 15 mins by agarose gel electrophoresis.

For the molecule `CC(=O)NC[C@@H]1O[C@H](O[C@H]2[C@@H](O)[C@H](O[C@@H]3[C@@H](O)[C@H](NC(C)=O)C[C@H](NC(C)=O)[C@H]3O[C@H]3O[C@H](CNC(C)=O)[C@@H](O)[C@H](O)[C@H]3NC(C)=O)O[C@@H]2CO)[C@H](NC(C)=O)[C@@H](O)[C@@H]1O`, the inhibition result (in the assay on Escherichia coli [1]; in assay [2]; in the assay with Escherichia coli [3]; in assay [4]) was “inactive” throughout.
With `O=C(Cc1ccccc1)NC[C@@H]1O[C@H](O[C@H]2[C@@H](O)[C@H](O[C@@H]3[C@@H](O)[C@H](NC(=O)Cc4ccccc4)C[C@H](NC(=O)Cc4ccccc4)[C@H]3O[C@H]3O[C@H](CNC(=O)Cc4ccccc4)[C@@H](O)[C@H](O)[C@H]3NC(=O)Cc3ccccc3)O[C@@H]2CO)[C@H](NC(=O)Cc2ccccc2)[C@@H](O)[C@@H]1O`, the inhibition result (in the assay on Escherichia coli [1]; in assay [2]; with Escherichia coli [3]; in assay [4]) was “inactive” each time.
Take `CN(C(=O)OCc1ccccc1)[C@@H]1[C@@H](O[C@H]2O[C@H](CO)[C@@H](NC(=O)OCc3ccccc3)[C@H](O)[C@H]2O)O[C@H]2C[C@@H](NC(=O)OCc3ccccc3)[C@@H](O[C@H]3[C@H](O)[C@@H](O)[C@H](NC(=O)OCc4ccccc4)C[C@@H]3NC(=O)OCc3ccccc3)O[C@@H]2[C@@H]1O`: the inhibition result (in the assay with Escherichia coli [1]; in assay [2]; in the assay with Escherichia coli [3]; in assay [4]) was “inactive” throughout.
Turning to `CN(C(=O)c1ccccc1)[C@@H]1[C@@H](O[C@H]2O[C@H](CO)[C@@H](NC(=O)c3ccccc3)[C@H](O)[C@H]2O)O[C@H]2C[C@@H](NC(=O)c3ccccc3)[C@@H](O[C@H]3[C@H](O)[C@@H](O)[C@H](NC(=O)c4ccccc4)C[C@@H]3NC(=O)c3ccccc3)O[C@@H]2[C@@H]1O`, the inhibition entry with Escherichia coli [5] was “Active”.
As for `O=C(Cc1ccccc1)NC[C@H]1O[C@H](O[C@H]2[C@H](O)[C@@H](O[C@H]3O[C@H](CO)[C@@H](O)[C@H](NC(=O)Cc4ccccc4)[C@H]3O)[C@H](NC(=O)Cc3ccccc3)C[C@@H]2NC(=O)Cc2ccccc2)[C@H](O)[C@@H](O)[C@@H]1O`, the inhibition result (in the assay on Escherichia coli [1]; in assay [2]; in the assay on Escherichia coli [3]; in assay [4]) was “inactive” throughout.
Regarding `O=C(NC[C@@H]1O[C@H](O[C@H]2[C@@H](O)[C@H](O[C@@H]3[C@@H](O)[C@H](NC(=O)OCc4ccccc4)C[C@H](NC(=O)OCc4ccccc4)[C@H]3O[C@H]3O[C@H](CNC(=O)OCc4ccccc4)[C@@H](O)[C@H](O)[C@H]3NC(=O)OCc3ccccc3)O[C@@H]2CO)[C@H](NC(=O)OCc2ccccc2)[C@@H](O)[C@@H]1O)OCc1ccccc1`, the inhibition entry (in the assay on Escherichia coli [1]; in assay [2]; with Escherichia coli [3]; in assay [4]) was “inactive” each time.
For the molecule `O=C(NC[C@H]1O[C@H](O[C@H]2[C@H](O)[C@@H](O[C@H]3O[C@H](CO)[C@@H](O)[C@H](NC(=O)c4ccccc4)[C@H]3O)[C@H](NC(=O)c3ccccc3)C[C@@H]2NC(=O)c2ccccc2)[C@H](O)[C@@H](O)[C@@H]1O)c1ccccc1`, the inhibition result (in the assay on Escherichia coli [1]; in assay [2]; with Escherichia coli [3]; in assay [4]) was “inactive” in each case.
Consider `O=C(NC[C@H]1O[C@H](O[C@H]2[C@H](O)[C@@H](O[C@H]3O[C@H](CO)[C@@H](O)[C@H](NC(=O)OCc4ccccc4)[C@H]3O)[C@H](NC(=O)OCc3ccccc3)C[C@@H]2NC(=O)OCc2ccccc2)[C@H](O)[C@@H](O)[C@@H]1O)OCc1ccccc1`, for which the inhibition entry (in the assay with Escherichia coli [1]; in assay [2]; with Escherichia coli [3]; in assay [4]) was “inactive” each time.
`O=C(NC[C@@H]1O[C@H](O[C@H]2[C@@H](OS(=O)(=O)O)[C@H](O[C@@H]3[C@@H](OS(=O)(=O)O)[C@H](NC(=O)OCc4ccccc4)C[C@H](NC(=O)OCc4ccccc4)[C@H]3O[C@H]3O[C@H](CNC(=O)OCc4ccccc4)[C@@H](OS(=O)(=O)O)[C@H](OS(=O)(=O)O)[C@H]3NC(=O)OCc3ccccc3)O[C@@H]2COS(=O)(=O)O)[C@H](NC(=O)OCc2ccccc2)[C@@H](OS(=O)(=O)O)[C@@H]1OS(=O)(=O)O)OCc1ccccc1`: the inhibition result in the assay on Escherichia coli [6] is “Dose-dependent effect”. The inhibition entry in the assay with Escherichia coli [7], in the assay with Escherichia coli [5] and with Escherichia coli [8] was “Active” throughout.
